Measurements taken from ChEMBL document CHEMBL1828604, “Antifungal activity of a series of 1,2-benzisothiazol-3(2H)-one derivatives” (Bioorg Med Chem, 2011).
Converted amounts (≈) assume the structure as drawn.

Legend:
Candida albicans = experiment: Antifungal activity against Candida albicans CAF-2 after 24 hrs by broth microdilution method; format: functional; conditions: CAF-2, 24 h
How it was run: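 Broth microdilution per CLSI M27-A3: 1000 cells per well in RPMI, two-fold compound dilutions from 0.1 to 50 μg/ml, final volume 100 μL RPMI. MIC-50 is the lowest concentration that inhibits growth to half the OD of the untreated control.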

[1] = Antifungal activity against Candida apicola after 24 hrs by broth microdilution method; format: functional
How it was run: (§1)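 Broth microdilution per CLSI M27-A3 and M38-A2. 1000 cells per well in RPMI (final 100 µL) with two-fold compound dilutions from 0.1 to 50 µg/ml. MIC-50 is the lowest concentration that cuts growth to half the OD of the untreated control. Candida species are clinical strains. A. fumigatus strain is AF-294.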

Aspergillus fumigatus = experiment: Antifungal activity against Aspergillus fumigatus AF-294 after 48 hrs by broth microdilution method; conditions: AF-294, 48 h
Candida parapsilosis = experiment: Antifungal activity against Candida parapsilosis after 24 hrs by broth microdilution method; format: functional; conditions: Lodderomyces parapsilosis; how it was run: as §1
[2] = test system: Meyerozyma guilliermondii; experiment: Antifungal activity against Candida guilliermondii after 24 hrs by broth microdilution method; format: functional; how it was run: as §1
Nakaseomyces glabratus = experiment: Antifungal activity against Candida glabrata after 24 hrs by broth microdilution method; format: functional; how it was run: as §1
Clavispora lusitaniae = experiment: Antifungal activity against Candida lusitaniae after 24 hrs by broth microdilution method; format: functional; how it was run: as §1
Cryptococcus neoformans [3] = experiment: Antifungal activity against Cryptococcus neoformans JEC-21 after 72 hrs by broth microdilution method; format: functional; conditions: JEC-21, 72 h; how it was run: as §1
Cryptococcus neoformans [4] = experiment: Antifungal activity against Cryptococcus neoformans H-99 after 72 hrs by broth microdilution method; format: functional; conditions: H-99, 72 h; how it was run: as §1
Candida tropicalis = experiment: Antifungal activity against Candida tropicalis after 24 hrs by broth microdilution method; format: functional; how it was run: as §1
HepG2 = experiment: Cytotoxicity against human HepG2 cells by MTT assay; format: cell-based
How it was run: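 MTT viability assay at defined compound concentrations in human hepatoma cell lines HepG2 and Huh7.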

[5] = Cytotoxicity against human HepG2 cells after 72 hrs by neutral red cell viability assay; format: cell-based
How it was run: (§2)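 Neutral red viability assay on HepG2 human hepatoma cells at defined compound concentrations, exposure 24, 48 or 72 h. CC-50 was calculated from the viability data.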

[6] = Cytotoxicity against human HepG2 cells after 24 hrs by neutral red cell viability assay; format: cell-based; how it was run: as §2
[7] = Ratio of CC50 for human HepG2 cells to MIC50 for antifungal activity; format: functional
[8] = Cytotoxicity against human HepG2 cells after 48 hrs by neutral red cell viability assay; format: cell-based; how it was run: as §2
Huh-7 = experiment: Cytotoxicity against human HuH7 cells by MTT assay; format: cell-based

Question: For `O=C(Cn1sc2ccccc2c1=O)Nc1ccccc1`, which MIC50 (Candida albicans) is on record?
Answer: 6.4 µg/mL (≈ 22.5 µM)

Question: Which results are given for `OC(Cn1cncn1)(Cn1cncn1)c1ccc(F)cc1F` [FLUCONAZOLE]?
Answer: MIC50 [1]: 0.2 µg/mL (≈ 0.653 µM); MIC50 (Aspergillus fumigatus): 16 µg/mL (≈ 52.2 µM); MIC50 (Candida parapsilosis): 0.4 µg/mL (≈ 1.31 µM); MIC50 [2]: 6.4 µg/mL (≈ 20.9 µM); MIC50 (Nakaseomyces glabratus): 3.2 µg/mL (≈ 10.4 µM); MIC50 (Candida albicans): 0.2 µg/mL (≈ 0.653 µM); MIC50 (Clavispora lusitaniae): 3.2 µg/mL (≈ 10.4 µM); MIC50 (Cryptococcus neoformans [3]): > 64 µg/mL; MIC50 (Cryptococcus neoformans [4]): > 64 µg/mL; MIC50 (Candida tropicalis): 16 µg/mL (≈ 52.2 µM)

Question: Which MIC50 (Candida albicans) does the source give for `C[C@H](NC(=O)Cn1sc2ccccc2c1=O)c1ccccc1` here?
Answer: 6.4 µg/mL (≈ 20.5 µM)

Question: With `COc1cccc(CNC(=O)Cn2sc3ccccc3c2=O)c1` as the compound, how does the MIC50 (Candida albicans) read?
Answer: 3.2 µg/mL (≈ 9.74 µM)

Question: With `O=C(Cn1sc2ccccc2c1=O)Nc1nccs1` as the compound, how does the MIC50 (Candida albicans) read?
Answer: > 50 µg/mL

Question: Which MIC50 (Candida albicans) does the source give for `O=C(Cn1sc2ccccc2c1=O)NCc1ccccc1` here?
Answer: 3.2 µg/mL (≈ 10.7 µM)

Question: Which MIC50 (Candida albicans) does the source give for `O=C(Cn1sc2ccccc2c1=O)NCCc1ccccc1` here?
Answer: > 50 µg/mL

Question: For `CN(C(=O)Cn1sc2ccccc2c1=O)c1ccccc1`, which MIC50 (Candida albicans) is on record?
Answer: > 50 µg/mL

Question: Which MIC50 (Candida albicans) does the source give for `COc1ccc(CNC(=O)Cn2sc3ccccc3c2=O)cc1` here?
Answer: 3.2 µg/mL (≈ 9.74 µM)

Question: Which MIC50 (Candida albicans) does the source give for `O=C(Cn1sc2ccccc2c1=O)NCc1ccc(F)cc1` here?
Answer: 1.6 µg/mL (≈ 5.06 µM)

Question: With `COC(=O)c1cccc(NC(=O)Cn2sc3ccccc3c2=O)c1` as the compound, how does the MIC50 (Candida albicans) read?
Answer: 12.5 µg/mL (≈ 36.5 µM)

Question: Which Activity (HepG2) does the source give for `CN(Cc1ccccc1)C(=O)Cn1sc2ccccc2c1=O` here?
Answer: Toxic

Question: What about the MIC50 [1] of the same compound?
Answer: 1.6 µg/mL (≈ 5.12 µM)

Question: And the MIC50 (Aspergillus fumigatus)?
Answer: 12.5 µg/mL (≈ 40 µM)

Question: And the MIC50 (Candida parapsilosis)?
Answer: 1.6 µg/mL (≈ 5.12 µM)

Question: What about the MIC50 [2] of the same compound?
Answer: 1.6 µg/mL (≈ 5.12 µM)

Question: And the MIC50 (Nakaseomyces glabratus)?
Answer: 1.6 µg/mL (≈ 5.12 µM)

Question: What about the MIC50 (Candida albicans) of the same compound?
Answer: 1.6 µg/mL (≈ 5.12 µM)

Question: What about the CC50 at 72 h [5] of the same compound?
Answer: 23.2 µg/mL (≈ 74.3 µM)

Question: What about the MIC50 (Clavispora lusitaniae) of the same compound?
Answer: 1.6 µg/mL (≈ 5.12 µM)

Question: What about the CC50 at 24 h [6] of the same compound?
Answer: 62.2 µg/mL (≈ 199 µM)

Question: And the MIC50 (Cryptococcus neoformans [3])?
Answer: 1.6 µg/mL (≈ 5.12 µM)

Question: And the Ratio [7]?
Answer: 15

Question: And the MIC50 (Cryptococcus neoformans [4])?
Answer: 1.6 µg/mL (≈ 5.12 µM)

Question: And the MIC50 (Candida tropicalis)?
Answer: 1.6 µg/mL (≈ 5.12 µM)

Question: What about the CC50 at 48 h [8] of the same compound?
Answer: 25.7 µg/mL (≈ 82.3 µM)

Question: What about the Activity (Huh-7) of the same compound?
Answer: Toxic

Question: For `O=C(Cn1sc2ccccc2c1=O)NCCN1CCOCC1`, which MIC50 (Candida albicans) is on record?
Answer: > 50 µg/mL

Question: For `O=C(Cn1sc2ccccc2c1=O)NC12CC3CC(CC(C3)C1)C2`, which MIC50 (Candida albicans) is on record?
Answer: 3.2 µg/mL (≈ 9.34 µM)

Question: Which MIC50 (Candida albicans) does the source give for `CCN(CC)C(=O)Cn1sc2ccccc2c1=O` here?
Answer: > 50 µg/mL

Question: Which MIC50 (Candida albicans) does the source give for `C[C@@H](NC(=O)Cn1sc2ccccc2c1=O)c1ccccc1` here?
Answer: 6.4 µg/mL (≈ 20.5 µM)

Question: Which MIC50 (Candida albicans) does the source give for `CC(C(=O)NCc1ccccc1)n1sc2ccccc2c1=O` (racemic) here?
Answer: > 50 µg/mL

Question: Which MIC50 (Candida albicans) does the source give for `CCN(Cc1ccccc1)C(=O)Cn1sc2ccccc2c1=O` here?
Answer: 6.4 µg/mL (≈ 19.6 µM)

Question: Which MIC50 (Candida albicans) does the source give for `COC(=O)c1ccccc1NC(=O)Cn1sc2ccccc2c1=O` here?
Answer: 6.4 µg/mL (≈ 18.7 µM)

Question: For `CC(C(=O)N(C)Cc1ccccc1)n1sc2ccccc2c1=O` (racemic), which MIC50 (Candida albicans) is on record?
Answer: 25 µg/mL (≈ 76.6 µM)
